For assay [1], the species on record is Mus musculus. The assay can be described thus: (§1) Agonistic activity determined by its ability to inhibit the electrically evoked contraction of the mouse vas deferens (mVD). It is filed as functional, organism-based. In short, it runs like this: (§2)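 Isolated mouse vas deferens, electrically stimulated; inhibition of evoked twitch contraction. Cumulative concentration-response curves up to 10 µM (highest concentration tested); potency expressed as pEC50.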

The species entered for assay [2] is Mus musculus. The description is as §1. It counts as functional. Summed up: as §2
The species named for assay [3] is Mus musculus. The assay can be described thus: Agonistic activity determined by its ability to inhibit the electrically evoked contraction of the mouse vas deferens (mVD); Inactive up to 10 uM. It is filed as functional. Summed up: as §2

The source made the active and inactive calls. No cut-off for these calls is given here.

The record followed here is ChEMBL document CHEMBL1136510, “Nociceptin/Orphanin FQ(1-13)NH2 analogues modified in the Phe1-Gly2 peptide bond” (Bioorg Med Chem Lett, 2003).

The term EC50 denotes the concentration at which the effect is half-maximal. Lower therefore signals greater potency. For orientation: Emax means the size of the effect at its maximum, as opposed to the concentration needed.

In the assay filed under Mus musculus [1], `C[C@H](NC(=O)CNC(=O)[C@@H](NC(=O)[C@H](Cc1ccccc1)NC(=O)CNC(=O)CNC(=O)[C@@H](N)Cc1ccccc1)[C@@H](C)O)C(=O)N[C@@H](CCCNC(=N)N)C(=O)N[C@@H](CCCCN)C(=O)N[C@@H](CO)C(=O)N[C@@H](C)C(=O)N[C@@H](CCCNC(=N)N)C(=O)N[C@@H](CCCCN)C(N)=O` had an EC50 of 14.1 nM. The same compound displayed a maximum response (Emax) in the assay listed under Mus musculus [2] of 90%.

As to `C[C@H](NC(=O)CNC(=O)[C@@H](NC(=O)[C@H](Cc1ccccc1)NC(=O)CNC(=O)CNC[C@@H](N)Cc1ccccc1)[C@H](C)O)C(=O)N[C@@H](CCCN=C(N)N)C(=O)N[C@@H](CCCCN)C(=O)N[C@@H](CO)C(=O)N[C@@H](C)C(=O)N[C@@H](CCCN=C(N)N)C(=O)N[C@@H](CCCCN)C(N)=O`, the “Log EC50” value in the assay filed under Mus musculus [3] was “inactive”.
